From PubChem BioAssay
Activity calls are given as the source filed them.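 Rule for the calls, unless noted: active = NADPH fluorescence slope more negative than the mean of all samples by about 3 SD, 99.7% confidence; inactive = the rest.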

Assays:
[1] = inhibitors of E-selectin induction by TNFa, primary screen, imaging, HUVEC, immunofluorescence, MLSMR starter and 10KST1 sets (AID 487;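 active = visually confirmed hit in the image check and inhibition above 20%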;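 for inhibition: signal is fraction of cell area covered by stained E-selectin grains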;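 for nuclei count: 100% = median nuclei count of all wells on the same plate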); conditions: HUVEC TNFalpha-induced E-selectin immunofluorescence imaging, at 2 µM; inhibition: stronger effect = higher value; nuclei count: measured here: cell number, toxicity
[2] = DUSP6 inhibitors restoring Erk phosphorylation by chemical complementation, primary imaging in DUSP6-transfected HeLa (AID 609;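 active = compounds giving at least 50% inhibition in the cell-based MKP-3 phosphatase rescue imaging test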;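 for inhibition: phospho-Erk level distribution per well compared with pooled transfected vehicle control wells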); conditions: HeLa MKP-3 transfected, phospho-Erk imaging KS statistic, at 10 µM, cells stimulated with TPA for 15 min
[3] = molecular target: Dual specificity protein phosphatase 6 (Homo sapiens) (UniProt Q16828); experiment: as above; conditions: HeLa MKP-3 transfected, phospho-Erk imaging KS statistic; at 10 µM; stronger effect = higher value; cells stimulated with TPA for 15 min
[4] = molecular target: Voltage-gated potassium channel subunit beta-2 (Rattus norvegicus) (UniProt P62483); experiment: KvBeta enzyme negative modulators, primary screen, biochemical, NADPH fluorescence (AID 622;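 active = fluorescence slope higher than the sample average by over 3 SD, cut at about -0.22 in these data, passing the limit was not always enough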;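 note: slope of raw intensity against log time taken from 70 to 1610 s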); conditions: recombinant KvBeta, 4-cyanobenzaldehyde reduction, at 10 µM, stronger effect = higher value
[5] = molecular target: Voltage-gated potassium channel subunit beta-2 (Rattus norvegicus) (UniProt P62483); experiment: KvBeta positive modulators, primary screen, biochemical, NADPH fluorescence (AID 623); conditions: Recombinant KvBeta, NADPH fluorescence decrease slope, 10 min; at 10 µM; stronger effect = lower value;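 note: fluorescence intensity change per second fitted from 20 to 320 s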
[6] = molecular target: Muscarinic acetylcholine receptor M4 (Homo sapiens) (UniProt P08173); experiment: compounds altering M4/GIRK thallium flux, either direction, primary screen, M4 allosteric agonist project, cell-based, HEK293 M4/GIRK, BTC-AM (AID 625;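 active = fluorescence slope after compound addition differing from the mean of all tested samples at 99.7% confidence, mostly higher but some lower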;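 note: thallium influx through GIRK channels coupled to M4 in HEK293 cells with BTC-AM dye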); conditions: at 10 µM, actives lie on both sides
How it was run: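 Material: M4/GIRK1/GIRK2 stable HEK293 cell line. Medium: pH 7.3 thallium assay buffer. Dosing: single compound concentration, 10 µM final. Schedule: 1 h dye loading, 2 min kinetic read. Measured by: kinetic fluorescence with BTC-AM dye. Read-out: post-addition slope, 15–24 s, of baseline-normalized fluorescence. Benchmarks: carbachol and DMSO controls.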

[7] = inhibitors of larval lipid processing in zebrafish, primary screen, whole organism, PED6 fluorescence, gall bladder and intestine (AID 686;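 active = a full or partial loss of lipid-probe fluorescence in the fish gall bladder, intestine or both, judged by eye; inactive = no fluorescence loss, or compound toxic to the fish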;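 note: larvae 5 to 7 days old with five fish per well; signal comes from phospholipase A2 cleavage of quenched PED6 carried via bile; overnight exposure to compound and PED6 before scoring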); conditions: Zebrafish larvae PED6 lipid processing, fluorescence scoring; screened at 20 µM (by protocol)
How it was run: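 System: live zebrafish larvae aged 5-7 days, whole organism; measure: graded gall bladder and intestinal fluorescence inhibition per well; incubation: overnight exposure; reagent: ingested quenched lipid PED6 at 100 nM; signal: By-eye fluorescence microscopy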

[8] = inhibitors of Chlamydomonas gravitaxis, primary screen, whole organism, Chlamydomonas reinhardtii, WT vs cilia-less mutant, absorbance, 96-well (AID 463189;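 active = inhibition at or above 50% relative to wild type and mutant plate controls; inactive = inhibition below 50%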;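 note: 0% = wild type cc124 cells in DMSO and 100% = ciliumless bld1 mutant cells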); conditions: OD600 absorbance, 2 days, at 10 µM, stronger effect = higher value
[9] = measured here: cell density z-score
[10] = measured here: nuclear c-Myc green intensity z-score
[11] = measured here: nuclear pErk red intensity z-score, stronger effect = higher value

Chain of Voltage-gated potassium channel subunit beta-2 (Rattus norvegicus) (P62483 whole entry, looked up): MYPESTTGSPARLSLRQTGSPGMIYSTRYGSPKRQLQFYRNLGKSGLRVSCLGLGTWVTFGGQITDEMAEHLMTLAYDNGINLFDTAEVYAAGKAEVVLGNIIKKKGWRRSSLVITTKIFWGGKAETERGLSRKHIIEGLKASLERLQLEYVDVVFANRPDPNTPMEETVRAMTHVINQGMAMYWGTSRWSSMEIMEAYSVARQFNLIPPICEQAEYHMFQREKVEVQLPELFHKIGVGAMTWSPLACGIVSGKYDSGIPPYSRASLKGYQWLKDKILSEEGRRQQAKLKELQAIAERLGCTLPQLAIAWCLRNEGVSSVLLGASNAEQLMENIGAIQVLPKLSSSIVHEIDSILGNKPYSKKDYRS
Chain of Muscarinic acetylcholine receptor M4 (Homo sapiens) (P08173 whole entry, looked up): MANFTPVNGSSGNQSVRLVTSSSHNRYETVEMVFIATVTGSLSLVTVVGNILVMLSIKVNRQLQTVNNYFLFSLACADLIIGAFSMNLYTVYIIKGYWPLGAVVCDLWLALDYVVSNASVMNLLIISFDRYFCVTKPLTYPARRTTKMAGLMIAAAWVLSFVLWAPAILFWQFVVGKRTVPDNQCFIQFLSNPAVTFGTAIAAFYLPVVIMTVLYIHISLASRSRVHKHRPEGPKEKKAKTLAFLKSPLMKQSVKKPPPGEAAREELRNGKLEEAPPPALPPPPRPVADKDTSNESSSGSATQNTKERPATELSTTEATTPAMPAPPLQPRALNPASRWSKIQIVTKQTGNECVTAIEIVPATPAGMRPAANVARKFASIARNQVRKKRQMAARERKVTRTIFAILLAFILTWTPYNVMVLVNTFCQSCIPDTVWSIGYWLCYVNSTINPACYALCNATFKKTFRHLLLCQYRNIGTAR
Chain of Dual specificity protein phosphatase 6 (Homo sapiens) (Q16828 whole entry, looked up): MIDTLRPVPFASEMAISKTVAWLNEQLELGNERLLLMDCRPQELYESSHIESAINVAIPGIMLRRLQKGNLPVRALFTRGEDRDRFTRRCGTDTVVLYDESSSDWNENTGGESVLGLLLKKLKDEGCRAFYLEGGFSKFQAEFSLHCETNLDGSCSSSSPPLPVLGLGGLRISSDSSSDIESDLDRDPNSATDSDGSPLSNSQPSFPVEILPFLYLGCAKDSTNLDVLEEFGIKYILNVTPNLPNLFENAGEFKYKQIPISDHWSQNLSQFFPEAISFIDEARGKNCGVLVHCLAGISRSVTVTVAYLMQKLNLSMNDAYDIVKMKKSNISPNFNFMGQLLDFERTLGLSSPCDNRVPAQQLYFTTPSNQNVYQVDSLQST

| SMILES | inhibition [1] | nuclei count [1] [%] | z-score [2, 9] | z-score [2, 10] | z-score [2, 11] | inhibition [3] | fluorescence slope [4] | NADPH fluorescence slope [5] | fluorescence slope [6] | outcome [7] | inhibition [8] |
| --- | --- | --- | --- | --- | --- | --- | --- | --- | --- | --- | --- |
| CN(C)/C=C1\N=C(c2cccs2)OC1=O | -85.3% (inactive) | 178 | -0.766 | -0.714 | 0.335 | 1.75% (inactive) | -0.406 (inactive) | -4e-05 (inactive) | 0.00407 (inactive) | inactive | 26.8% (inactive) |
| NC(=O)c1ccccc1OCCOCCOCCOc1ccccc1C(N)=O | -40% (inactive) | 141 | 0.988 | 0.573 | -0.494 | 3.66% (inactive) | -0.379 (inactive) | -3.2e-05 (inactive) | 0.00555 (inactive) | inactive | 21.6% (inactive) |
| COc1cc(C(=O)Nc2ccccn2)cc(OC)c1OC | -234% (inactive) | 165 | -0.193 | -1.03 | 0.79 | -2.07% (inactive) | -0.398 (inactive) | -5.6e-05 (inactive) | 0.00377 (inactive) | inactive | 6.27% (inactive) |
| CCOC(=O)C(OC(=O)c1sc(=S)n(C)c1C)C(C)=O (stereo unspecified) | -34.4% (inactive) | 86.4 | 0.548 | -0.227 | -0.266 | 7.48% (inactive) | -0.553 (inactive) | -3.9e-05 (inactive) | 0.00794 (inactive) | inactive | 63.7% (active) |
| O=C(CCN1CCc2ccccc21)c1ccc2c(c1)OCCO2 | -46.2% (inactive) | 144 | -0.121 | -0.0206 | -0.911 | -0.159% (inactive) | -0.436 (inactive) | -2.2e-05 (inactive) | 0.00393 (inactive) | inactive | 3.69% (inactive) |
| O=C(NCCO)C1(c2ccccc2)CCCC1 | -0.2% (inactive) | 87.4 | -1.49 | 2.28 | -1.5 | 20.8% (inactive) | -0.406 (inactive) | -8.2e-06 (inactive) | 0.00732 (inactive) | inactive | -4.89% (inactive) |
